In PMC6139428 (Molecular Nutrition & Food Research, 2017):
“Also recorded” adds a separate entry of the source.

Legend:
[1] = Nutrikinetics of isoflavone metabolites in serum after oral boiled soybean; format: in vivo, mice (C57BL/6); settings: for serum concentration, CGJ‐treated compared with BS‐treated / bioavailability, CGJ‐treated compared to BS‐treated (unfermented soybean): OVX mice; for serum concentration, CGJ‐treated compared with BS‐treated: relative peak area; for concentration based on area‐under‐the‐curve analysis: all groups; for AUC, CGJ treatment versus BS treatment: sham group; for detection in pooled serum samples: pooled serum of sham and OVX groups after BS or CGJ, UPLC–QTOF‐MS; for bioavailability, CGJ‐treated compared to BS‐treated (unfermented soybean): abstract does not name the group; for AUC(0–24h), CGJ administered versus BS administered: OVX groups
MC3T3‐E1 cells [2] = assay: Mineralization assay; format: cell-based; settings: 21‐day incubation
How it was run: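 MC3T3‐E1 cells were differentiated with test compound and incubated 21 days. Cells were washed, fixed in 4% formalin and stained with 2% Alizarin Red S. Bound stain was solubilized in 10% […] in 10 mM sodium phosphate and absorbance read at 562 nm. Means ± SD, n = 3, three independent experiments, tested against the control group.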

MC3T3‐E1 cells [3] = assay: Alkaline phosphatase; format: cell-based; settings: for ALP activity: 0.1–0 5 μ M, 6 days differentiation; for osteoblastogenesis: abstract summary
How it was run: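 MC3T3‐E1 subclone 4 cells were kept in αMEM without L‐ascorbic acid and seeded at 2 × 10^4 cells/well. Differentiation was induced with 50 μg mL–1 L‐ascorbic acid and 10 mM β‐glycerophosphate plus test compound for 6 days. Cells were PBS‐washed and lysed in 0.2% Triton X‐100, and ALP was read with a pNPP kit. Means ± SD, n = 3, three independent experiments, tested against the control group.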

RAW 264.7 cells = assay: RANKL‐induced bone resorption activity; format: cell-based; settings: abstract summary
How it was run: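 RAW 264.7 macrophages were grown in DMEM and seeded. Medium was replaced with RANKL‐containing differentiation medium plus test compound, then held 5 days without medium change. Bone resorption activity was measured with a commercial bone resorption assay kit. Means ± SD, n = 3, three independent experiments, tested against the control group.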

| Compound | serum concentration, CGJ‐treated compared with BS‐treated [1] | ALP activity (MC3T3‐E1 cells [3]) | concentration based on area‐under‐the‐curve analysis [1] | detection in pooled serum samples [1] | further results |
| --- | --- | --- | --- | --- | --- |
| O=C(O)c1ccc(O)cc1 [4‐hydroxybenzoic acid, 4‐Hydroxybenzoic acid] | higher in BS‐treated |  |  |  |  |
| O=C(O)/C=C/c1ccc(O)c(O)c1 [Caffeic acid] | higher in BS‐treated | stimulated ALP activity |  |  | mineralization, calcium deposition by ARS staining (MC3T3‐E1 cells [2]): Extensive calcium deposition |
| O=c1c(-c2ccc(O)cc2)coc2cc(O)ccc12 [Daidzein] | significantly higher |  | high concentrations |  | AUC, CGJ treatment versus BS treatment [1]: significantly higher |
| O=c1c(-c2ccc(O)cc2)coc2cc(O[C@@H]3O[C@H](CO)[C@@H](O)[C@H](O)[C@H]3O)ccc12 [Daidzin] |  |  |  | not detected |  |
| O=C(O)[C@H]1O[C@@H](Oc2ccc3c(c2)OC[C@H](c2ccc(O)cc2)C3)[C@H](O)[C@@H](O)[C@@H]1O [Equol 7‐glucuronide] | higher concentrations | stimulated ALP activity | high concentrations |  | mineralization, calcium deposition by ARS staining (MC3T3‐E1 cells [2]): Extensive calcium deposition; osteoclast formation (RAW 264.7 cells): inhibit osteoclast formation; osteoblastogenesis (MC3T3‐E1 cells [3]): promote osteoblastogenesis; bioavailability, CGJ‐treated compared to BS‐treated (unfermented soybean) [1]: enhances; also recorded: higher bioavailability |
| COc1ccc(-c2coc3cc(O)ccc3c2=O)cc1 [Formononetin] | higher in BS‐treated | stimulated ALP activity |  |  |  |
| O=c1c(-c2ccc(OS(=O)(=O)O)cc2)coc2cc(O)cc(O)c12 [Genistein 4′‐sulfate] | higher concentrations | stimulated ALP activity | high concentrations |  | mineralization, calcium deposition by ARS staining (MC3T3‐E1 cells [2]): Extensive calcium deposition; osteoclast formation (RAW 264.7 cells): inhibit osteoclast formation; osteoblastogenesis (MC3T3‐E1 cells [3]): promote osteoblastogenesis; AUC(0–24h), CGJ administered versus BS administered [1]: significantly higher |
| O=c1c(-c2ccc(O)cc2)coc2cc(O)cc(O)c12 [Genistein] | higher concentrations; also recorded: significantly higher |  | high concentrations | detected | AUC(0–24h), CGJ administered versus BS administered [1]: significantly higher; bioavailability, CGJ‐treated compared to BS‐treated (unfermented soybean) [1]: enhances; AUC, CGJ treatment versus BS treatment [1]: significantly higher |
| O=c1c(-c2ccc(O)cc2)coc2cc(O[C@@H]3O[C@H](CO)[C@@H](O)[C@H](O)[C@H]3O)cc(O)c12 [Genistin] |  |  |  | not detected |  |
| COc1cc2c(=O)c(-c3ccc(O)cc3)coc2cc1O [Glycitein] |  |  |  | detected |  |
| Dihydrodaidzein sulfate | higher concentrations |  | high concentrations |  |  |
| Methyl caffeic acid | higher in BS‐treated |  |  |  |  |
